Measured values reported in PMC7115694 (European Journal of Medicinal Chemistry, 2010).
Marks after values point to notes of the source that are not given here.

Experiments:
Format in all cases: cell-based
[1] = system: Staphylococcus aureus; experiment: MIC by tube dilution method; details: observed, S. aureus, 37 °C 24 h
[2] = system: Bacillus subtilis; experiment: MIC by tube dilution method; details: observed, B. subtilis, 37 °C 24 h
Procedure, shortened: (§1)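 Test compound is diluted in double strength nutrient broth (I.P.) by tube dilution, with ciprofloxacin as reference. Samples incubated at 37 °C for 24 h. MIC is the lowest concentration inhibiting microbial growth, transformed into pMIC for analysis.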

[3] = system: Escherichia coli; experiment: MIC by tube dilution method; details: observed, E. coli, 37 °C 24 h
Procedure, shortened: as §1

[4] = system: S. aureus, B. subtilis and E. coli; experiment: Average antibacterial activity; details: average antibacterial activity (pMICsa + pMICbs + pMICec)/3
[5] = system: Candida albicans; experiment: MIC by tube dilution method; details: observed, C. albicans, 37 °C 48 h
[6] = system: Aspergillus niger; experiment: MIC by tube dilution method; details: observed, A. niger, 25 °C 7 d
[7] = system: C. albicans and A. niger; experiment: Average antifungal activity; details: average antifungal activity (pMICca + pMICan)/2
[8] = system: S. aureus, B. subtilis, E. coli, C. albicans and A. niger; experiment: Average antimicrobial activity; details: mean of five pMIC values
[9] = system: Feline Herpes virus; experiment: organism not typed; details: CRFK, read-out: EC50 Feline Corona Virus
[10] = system: Para-influenza-3 virus; experiment: organism not typed; details: Vero, read-out: EC50 Para-influenza-3 virus
[11] = system: Reovirus-1; experiment: organism not typed; details: Vero, read-out: EC50 Reovirus-1
[12] = system: HEL cells; experiment: Cytotoxicity in uninfected cell cultures; details: microscopically detectable alteration of cell morphology
Procedure, shortened: (§2)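 Uninfected cell cultures are exposed to serial dilutions of test compound in parallel with the virus cytopathicity assays. Cells are examined microscopically. Minimum cytotoxic concentration is the lowest concentration causing a microscopically detectable alteration of normal cell morphology.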

[13] = system: HeLa cells; experiment: Cytotoxicity in uninfected cell cultures; details: cell morphology
Procedure, shortened: as §2

[14] = system: Vero cells; experiment: Cytotoxicity in uninfected cell cultures; details: cell morphology
Procedure, shortened: as §2

| Compound | pMICsa [1] | pMICbs [2] | pMICec [3] | pMICab [4] | pMICca [5] | pMICan [6] | pMICaf [7] | pMICam [8] | EC50 [9] | EC50 [10] | EC50 [11] | Minimum cytotoxic concentration [12] | Cytotoxicity Minimum cytotoxic concentration [13] | Minimum cytotoxic concentration [14] |
| --- | --- | --- | --- | --- | --- | --- | --- | --- | --- | --- | --- | --- | --- | --- |
| O=C(O)c1cn(C2CC2)c2cc(N3CCNCC3)c(F)cc2c1=O [Ciprofloxacin, ciprofloxacin, reference compound] | 2.61* | 2.61* | 2.61* | 2.61 | – | – | – | – | – | – | – | – | – | – |
| Nc1ccccc1C(=O)n1c(-c2ccc(S(=O)(=O)O)cc2)nc2ccccc21 [Compound 1] | 1.80 | 2.03 | 2.40 | 2.08 | 1.70 | 1.50 | 1.60 | 1.89 | > 4 µg/mL | > 4 µg/mL | > 4 µg/mL | >100 µg/mL | ≥20 µg/mL | – |
| O=C(c1ccccc1)n1c(-c2ccc(S(=O)(=O)O)cc2)nc2ccccc21 [Compound 2] | 2.08 | 2.12 | 2.12 | 2.11 | 1.78 | 1.48 | 1.63 | 1.92 | > 100 µg/mL | > 100 µg/mL | > 100 µg/mL | >100 µg/mL | >100 µg/mL | >100 µg/mL |
| Nc1ccc(C(=O)n2c(-c3ccc(S(=O)(=O)O)cc3)nc3ccccc32)cc1 [Compound 3] | 2.10 | 1.80 | 2.10 | 2.00 | 1.20 | 1.50 | 1.35 | 1.74 | > 100 µg/mL | > 100 µg/mL | > 100 µg/mL | >100 µg/mL | >100 µg/mL | >100 µg/mL |
| O=C(c1ccccc1Cl)n1c(-c2ccc(S(=O)(=O)O)cc2)nc2ccccc21 [Compound 4] | 2.09 | 1.82 | 2.42 | 2.11 | 1.52 | 1.22 | 1.37 | 1.81 | > 100 µg/mL | > 100 µg/mL | > 100 µg/mL | >100 µg/mL | >100 µg/mL | >100 µg/mL |
| O=C(c1ccc(Cl)cc1)n1c(-c2ccc(S(=O)(=O)O)cc2)nc2ccccc21 [Compound 5] | 2.12 | 2.13 | 2.42 | 2.22 | 1.52 | 1.22 | 1.37 | 1.88 | > 100 µg/mL | > 100 µg/mL | > 100 µg/mL | >100 µg/mL | >100 µg/mL | >100 µg/mL |
| O=C(c1cccc(O)c1)n1c(-c2ccc(S(=O)(=O)O)cc2)nc2ccccc21 [Compound 6] | 2.10 | 2.15 | 2.40 | 2.22 | 1.50 | 1.20 | 1.35 | 1.87 | > 100 µg/mL | > 100 µg/mL | > 100 µg/mL | >100 µg/mL | >100 µg/mL | >100 µg/mL |
| O=C(c1ccc(O)cc1O)n1c(-c2ccc(S(=O)(=O)O)cc2)nc2ccccc21 [Compound 7] | 2.12 | 2.42 | 2.42 | 2.32 | 1.52 | 1.22 | 1.37 | 1.94 | > 100 µg/mL | > 100 µg/mL | > 100 µg/mL | 100 µg/mL | >100 µg/mL | >100 µg/mL |
| COc1ccc(C(=O)n2c(-c3ccc(S(=O)(=O)O)cc3)nc3ccccc32)cc1 [Compound 8] | 2.12 | 2.12 | 2.12 | 2.12 | 1.51 | 1.21 | 1.36 | 1.82 | > 100 µg/mL | > 100 µg/mL | > 100 µg/mL | >100 µg/mL | >100 µg/mL | >100 µg/mL |
| O=C(c1ccc([N+](=O)[O-])cc1)n1c(-c2ccc(S(=O)(=O)O)cc2)nc2ccccc21 [Compound 9, 4-[1-(4-Nitrobenzoyl)-1H-benzoimidazol-2-yl]-benzenesulfonic acid] | 2.43 | 2.43 | 2.43 | 2.43 | 2.13 | 1.53 | 1.83 | 2.19 | > 100 µg/mL | > 100 µg/mL | > 100 µg/mL | >100 µg/mL | >100 µg/mL | >100 µg/mL |
| C/C=C/C(=O)n1c(-c2ccc(S(=O)(=O)O)cc2)nc2ccccc21 [Compound 12] | 1.85 | 1.85 | 1.85 | 1.85 | 1.44 | 0.84 | 1.14 | 1.57 | > 100 µg/mL | > 100 µg/mL | > 100 µg/mL | >100 µg/mL | >100 µg/mL | >100 µg/mL |
| C=CC(=O)n1c(-c2ccc(S(=O)(=O)O)cc2)nc2ccccc21 [Compound 13] | 1.72 | 2.02 | 2.32 | 2.02 | 1.42 | 1.12 | 1.27 | 1.72 | > 20 µg/mL | > 100 µg/mL | > 100 µg/mL | 100 µg/mL | >100 µg/mL | >100 µg/mL |
| C=C(C)C(=O)n1c(-c2ccc(S(=O)(=O)O)cc2)nc2ccccc21 [Compound 14] | 1.74 | 1.74 | 2.04 | 1.84 | 1.44 | 1.14 | 1.29 | 1.62 | > 100 µg/mL | > 100 µg/mL | > 100 µg/mL | >100 µg/mL | >100 µg/mL | >100 µg/mL |
| O=C(c1cccnc1)n1c(-c2ccc(S(=O)(=O)O)cc2)nc2ccccc21 [Compound 15] | 2.13 | 2.13 | 2.39 | 2.22 | 1.75 | 1.48 | 1.62 | 1.98 | > 100 µg/mL | > 100 µg/mL | > 100 µg/mL | >100 µg/mL | >100 µg/mL | >100 µg/mL |
| O=C(c1ccccc1O)n1c(-c2ccc(S(=O)(=O)O)cc2)nc2ccccc21 [Compound 16] | 2.10 | 2.10 | 2.26 | 2.15 | 1.50 | 1.50 | 1.50 | 1.89 | > 100 µg/mL | > 100 µg/mL | > 100 µg/mL | >100 µg/mL | >100 µg/mL | >100 µg/mL |
| CCCCCCCC/C=C/CCCCCCCC(=O)n1c(-c2ccc(S(=O)(=O)O)cc2)nc2ccccc21 [Compound 18, 4-(1-octadec-9-enoyl-1H-benzoimidazol-2-yl)-benzenesulfonic acid] | 2.24 | 2.24 | 1.85 | 2.11 | 1.94 | 1.63 | 1.79 | 1.98 | > 100 µg/mL | > 100 µg/mL | > 100 µg/mL | >100 µg/mL | >100 µg/mL | >100 µg/mL |
| OC(Cn1cncn1)(Cn1cncn1)c1ccc(F)cc1F [Fluconazole, fluconazole, reference compound] | – | – | – | – | 2.64** | 2.64** | 2.64 | – | – | – | – | – | – | – |
